High-throughput results deposited in PubChem by several laboratories.
Arrestin-AP2 inh = human beta-arrestin and AP2 interaction inhibition | actives 0.31% (n = 340,000) | inhibition, % at 10 µM | FITC-arrestin peptide / GST-AP2 beads, flow cytometry; AP2 beta2 appendage carries R879A mutation;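 active = inhibition above a set limit, near 3 SD of compounds lacking own fluorescence, cut at about 54% in these data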;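 also: plate controls were DMSO wells for no effect and 5 µM unlabelled arrestin peptide for full effect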
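System: GST-AP2 R879A glutathione beads | Also added: FITC-arrestin peptide, 50 nM | Times: 12 min plus 1 h, RT | Signal: Bead flow cytometry, FITC channel | Buffer or medium: PBS with 0.05% Tween 20 and 0.1% BSA | Read-out basis: Percent drop in bead-associated FITC signal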
SENP1 inh = inhibitors of human SENP1 SUMO protease catalytic domain; Q9P0U3; recombinant SENP1 catalytic domain, CyPet-SUMO1-YPet FRET cleavage; inhibition, % at 10 µM; actives 0.21% (n = 360,000);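 active = inhibition at least 30% at 10 µM, raw YFP signal under a set limit, fluorescence ratio 0.5 to 1.5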;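 also: 0% = enzyme with DMSO and 100% = no enzyme wells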
Target sequence (Q9P0U3 419-644 limits assumed): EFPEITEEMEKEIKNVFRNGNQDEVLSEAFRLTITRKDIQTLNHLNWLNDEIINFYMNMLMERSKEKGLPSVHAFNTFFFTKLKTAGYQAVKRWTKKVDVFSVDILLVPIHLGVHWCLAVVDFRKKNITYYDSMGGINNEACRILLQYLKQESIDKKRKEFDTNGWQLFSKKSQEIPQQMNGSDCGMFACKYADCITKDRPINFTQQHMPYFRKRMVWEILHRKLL
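Material – human SENP1 catalytic domain · Input – SENP1 enzyme, 20 pM final · Compound dosing – single concentration of 10 µM compound, 0.5% DMSO final · Timing – enzyme reaction for 50 min at room temperature, dark · Measured by – FRET fluorescence in CFP and YFP emission channels · Control set – no-enzyme wells low, DMSO-plus-enzyme wells high control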
H9c2 protect = modulators protecting cardiomyocytes from myocardial damage; H9c2 cardiomyocytes, H2O2 injury protection, ATPLite, 2 h; protection from H2O2 cell death, % at 20 µM; actives 0.63% (n = 360,000); AID 588492;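 active = compounds giving at least 50% protection of heart cells from peroxide-induced death in the single-dose screen, raw or plate-pattern-corrected value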;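 also: 0% = DMSO wells with peroxide and 100% = DMSO wells without peroxide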
hiPSC survival = hiPSC single-cell survival enhancement; ATPlite luminescence; 100% = ROCK inhibitor wells, 0% = DMSO; survival enhancement, % at 20 µM; actives 0.044% (n = 360,000); AID 602274; in the data active = survival enhancement above about 18%;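 also: cells exposed to compounds for 16 hours before the ATP read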
GRIN3A LBD mod = modulators (binders) of human NR3A ligand-binding domain; NR3A LBD differential scanning fluorimetry, Tm shift; 0% = protein alone, 100% = glycine-bound protein; Tm shift relative to glycine control, % at 25 µM; actives 2.5% (n = 340,000);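 active = melting temperature shift of at least 10% of the positive control shift, at one fixed dose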
FAS TE block = FAS thioesterase (human) inhibition. P49327. recombinant FAS-TE, OMFH fluorogenic substrate, fluorescence endpoint. inhibition, % at 15 µM. actives 0.67% (n = 360,000). AID 602261;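 active = compounds whose normalised, plate-corrected inhibition of enzyme fluorescence in the single-dose primary screen is 50% or more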;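 also: 0% = DMSO with enzyme and 100% = substrate without enzyme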
Numbers without * were called inactive. Only some compounds are listed: those with a hit (about 4% of all), similar ones and a draw of the others.

How did CCOC(=O)c1c2ccc(OCC(=O)N/N=C/c3ccc(C)cc3)cc2n2ccccc12 do in these assays?
Arrestin-AP2 inh: -1.9; SENP1 inh: 5.8; H9c2 protect: 54.4*; hiPSC survival: 0.5; GRIN3A LBD mod: 0.7; FAS TE block: -1.7

What do the screens show for `N#Cc1ccc(OCC(=O)Nc2ccncc2)cc1`?
Arrestin-AP2 inh: -10.6; SENP1 inh: 0.8; H9c2 protect: -5.7; hiPSC survival: -0.5; GRIN3A LBD mod: 2.4; FAS TE block: -5.2

What do the screens show for `O=C(N/N=C/c1c[nH]c2ccccc12)c1cc(Cl)ccc1O`?
Arrestin-AP2 inh: -1.4; SENP1 inh: -3.5; H9c2 protect: 3.2; hiPSC survival: 0.7; GRIN3A LBD mod: 35.5*; FAS TE block: 0.7

How did CCN(c1ccccc1)S(=O)(=O)c1ccc(Cl)c(NC(=O)COC(=O)c2ccc(O)cc2)c1 do in these assays?
Arrestin-AP2 inh: 0.3; SENP1 inh: 2.2; H9c2 protect: 0.7; hiPSC survival: 1.1; GRIN3A LBD mod: 16.3*; FAS TE block: 1.2

How did O=C(COC(=O)/C=C/c1cccc(F)c1)NC1CCCCC1 do in these assays?
SENP1 inh: 3.6; H9c2 protect: 1.5; hiPSC survival: -0.8; FAS TE block: -3.3

What do the screens show for `COc1cc(NC(=O)c2cc3c(C)nc4ccccc4c3o2)cc(OC)c1OC`?
Arrestin-AP2 inh: 0.8; SENP1 inh: 1.6; H9c2 protect: 66.3*; hiPSC survival: -2.0; GRIN3A LBD mod: 3.8; FAS TE block: 4.3

How did CC1CN(C(=O)COC(=O)/C=C/c2ccccc2)CC(C)O1 (configuration not stated) do in these assays?
SENP1 inh: 3.8; H9c2 protect: 0.4; hiPSC survival: -1.3; FAS TE block: -9.3

How did O=C(c1ccc(OC2CCN(Cc3ccc(C(F)(F)F)cc3)CC2)cc1)N1CCCCC1 do in these assays?
Arrestin-AP2 inh: -6.3; SENP1 inh: -1.0; H9c2 protect: -10.5; hiPSC survival: 0.1; GRIN3A LBD mod: 0.4; FAS TE block: 12.0

What do the screens show for `CC1=C(C(=O)N(C(C)C)C(C)C)CC(CC(=O)NCCN2CCOCC2)C(=O)N1Cc1ccc(C(C)(C)C)cc1` (configuration not stated)?
SENP1 inh: 1.6; H9c2 protect: 6.1; hiPSC survival: 1.9; FAS TE block: 2.9

Results for Cc1cc(C)cc(NC(=O)c2ccc(NC(=O)c3ccco3)cc2)c1 ?
Arrestin-AP2 inh: 2.2; SENP1 inh: -1.2; H9c2 protect: 21.7; hiPSC survival: -0.5; GRIN3A LBD mod: 18.2*; FAS TE block: 15.4

Results for CC(C)C[C@@H]1Cc2[nH]c(=S)[nH]c(=O)c2[C@H](C)O1 ?
SENP1 inh: 1.4; hiPSC survival: 1.8; FAS TE block: -8.3

Results for O=C(Nc1ccc(Cl)cc1Cl)NC1CCN(S(=O)(=O)c2ccc(F)cc2)CC1 ?
Arrestin-AP2 inh: 14.5; SENP1 inh: 3.9; H9c2 protect: -13.6; hiPSC survival: -0.4; GRIN3A LBD mod: 21.4*; FAS TE block: 30.8

Results for Cc1cccc(C(=O)N2CCC(C)(C(=O)NS(=O)(=O)C3CC3)C2)c1C (configuration not stated) ?
SENP1 inh: 2.5; H9c2 protect: -5.8; hiPSC survival: 1.0; FAS TE block: -6.5

What do the screens show for `CC(C)(C)N1C(=O)c2ccccc2NC(=O)C1C(=O)Nc1ccc2c(c1)OCCO2` (configuration not stated)?
SENP1 inh: 1.3

Results for C[C@@]12CCC=C[C@H]1[C@H](c1ccoc1)N(Cc1ccccc1)C2=O ?
Arrestin-AP2 inh: 5.8; SENP1 inh: 0.5; H9c2 protect: 9.0; hiPSC survival: 1.2; GRIN3A LBD mod: 11.5*; FAS TE block: 1.1

What do the screens show for `C/C=C/c1cccc(-c2nc(C(=O)NC3CCC3)cc3c2[C@H](CCO)N(S(=O)C(C)(C)C)C3)c1` (some centres not stated)?
SENP1 inh: -12.9; H9c2 protect: -0.9; hiPSC survival: 2.0; FAS TE block: 12.3

How did CCCCN(C)C(=O)c1ccc(Nc2nc(C(N)COCc3ccccc3)cs2)nc1 (configuration not stated) do in these assays?
SENP1 inh: -72.3; H9c2 protect: -1.9; hiPSC survival: 0.8; FAS TE block: -7.0
